Test results: ChEMBL document CHEMBL4145448, “Broad activity of diphenyleneiodonium analogues against Mycobacterium tuberculosis, malaria parasites and bacterial pathogens” (Eur J Med Chem, 2018)

Tests used:
[1] = test system: Pseudomonas aeruginosa; assay: Antibacterial activity against Pseudomonas aeruginosa QLD PSA 1 after 18 hrs by broth microdilution method; type: functional; details: QLD PSA 1, 18 h
How it was run: (§1)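 Broth microdilution per CLSI in cation-adjusted Mueller-Hinton broth. 100 µL inoculum (~10^6 cfu/mL in CaMHB) mixed with 100 µL CaMHB containing compound, 0 to 128 µM. Incubated 18 h at 37 °C. MIC taken as the lowest concentration with no visible growth. Polymyxin B served as positive control. Isolates were stored at -80 °C in tryptone soy broth with 20% glycerol.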

[2] = test system: Pseudomonas aeruginosa; assay: Antibacterial activity against Pseudomonas aeruginosa isolate 18878B klon 1 after 18 hrs by broth microdilution method; type: functional; details: isolate 18878B klon 1, 18 h; how it was run: as §1
[3] = test system: Pseudomonas aeruginosa; assay: Antibacterial activity against Pseudomonas aeruginosa isolate M146201 after 18 hrs by broth microdilution method; type: functional; details: isolate M146201, 18 h; how it was run: as §1
[4] = test system: Acinetobacter baumannii; assay: Antibacterial activity against Acinetobacter baumannii ATCC 19606 after 18 hrs by broth microdilution method; type: functional; details: ATCC 19606 = CIP 70.34 = JCM 6841, 18 h; how it was run: as §1
[5] = test system: Acinetobacter baumannii; assay: Antibacterial activity against Acinetobacter baumannii isolate 246-01-C after 18 hrs by broth microdilution method; type: functional; how it was run: as §1
[6] = test system: Acinetobacter baumannii; assay: Antibacterial activity against Acinetobacter baumannii ATCC 17978 after 18 hrs by broth microdilution method; type: functional; details: ATCC 17978, 18 h; how it was run: as §1
[7] = test system: Acinetobacter baumannii; assay: Antibacterial activity against Acinetobacter baumannii ATCC 19606 col10 after 18 hrs by broth microdilution method; type: functional; details: ATCC 19606 = CIP 70.34 = JCM 6841 col10, 18 h; how it was run: as §1
[8] = test system: Acinetobacter baumannii; assay: Antibacterial activity against Acinetobacter baumannii isolate 07AC-336 after 18 hrs by broth microdilution method; type: functional; details: isolate 07AC-336, 18 h; how it was run: as §1
[9] = test system: Acinetobacter baumannii; assay: Antibacterial activity against Acinetobacter baumannii ATCC 17978 col10 after 18 hrs by broth microdilution method; type: functional; details: ATCC 17978 col10, 18 h; how it was run: as §1
[10] = test system: Klebsiella pneumoniae; assay: Antibacterial activity against Klebsiella pneumoniae isolate M320445 after 18 hrs by broth microdilution method; type: functional; details: isolate M320445, 18 h; how it was run: as §1
[11] = test system: Klebsiella pneumoniae; assay: Antibacterial activity against Klebsiella pneumoniae isolate 1 after 18 hrs by broth microdilution method; type: functional; details: isolate 1, 18 h; how it was run: as §1
[12] = test system: Enterococcus faecium; assay: Antibacterial activity against vancomycin-resistant Enterococcus faecium ATCC 700221 after 18 hrs by broth microdilution method; type: functional; details: ATCC 700221, 18 h; how it was run: as §1
[13] = test system: Klebsiella pneumoniae; assay: Antibacterial activity against Klebsiella pneumoniae isolate 248-33-D after 18 hrs by broth microdilution method; type: functional; how it was run: as §1
[14] = test system: Escherichia coli; assay: Antibacterial activity against Escherichia coli N4149 after 18 hrs by broth microdilution method; type: functional; details: N4149, 18 h; how it was run: as §1
[15] = test system: Staphylococcus aureus; assay: Antibacterial activity against methicillin-resistant Staphylococcus aureus ATCC 43300 after 18 hrs by broth microdilution method; type: functional; details: ATCC 43300, 18 h; how it was run: as §1
[16] = test system: Staphylococcus aureus; assay: Antibacterial activity against vancomycin-intermediate Staphylococcus aureus ATCC 700698 after 18 hrs by broth microdilution method; type: functional; details: ATCC 700698, 18 h; how it was run: as §1
[17] = test system: Staphylococcus aureus; assay: Antibacterial activity against vancomycin-resistant Staphylococcus aureus ATCC 700699 after 18 hrs by broth microdilution method; type: functional; details: ATCC 700699, 18 h; how it was run: as §1
[18] = Selectivity index, ratio of CC50 for human HepG2 cells in presence of 1% FBS to MIC for Pseudomonas aeruginosa ATCC 27853; type: toxicity; details: read-out: Selectivity Index
How it was run: (§2)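 Selectivity index is CC50 (1% FBS) divided by MIC. […] They then got compound at 300 to 0.14 µM (3-fold steps) for 24 h at 37 °C, 5% CO2. Resazurin (10 µM, 2 h) was read at ex/em 560/590 in duplicate wells. For MIC, CLSI broth microdilution was run in CaMHB with ~10^6 cfu/mL inoculum and 0–128 µM compound.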

[19] = Selectivity index, ratio of CC50 for human HepG2 cells in presence of 1% FBS to MIC for Pseudomonas aeruginosa QLD PSA 1; type: toxicity; details: read-out: Selectivity Index; how it was run: as §2
[20] = Selectivity index, ratio of CC50 for human HepG2 cells in presence of 1% FBS to MIC for Acinetobacter baumannii ATCC 19606; type: toxicity; details: read-out: Selectivity Index
[21] = Selectivity index, ratio of CC50 for human HepG2 cells in presence of 1% FBS to MIC for Acinetobacter baumannii ATCC 17978; type: toxicity; details: read-out: Selectivity Index
[22] = Selectivity index, ratio of CC50 for human HepG2 cells in presence of 1% FBS to MIC for Acinetobacter baumannii ATCC 19606 col10; type: toxicity; details: read-out: Selectivity Index
[23] = Selectivity index, ratio of CC50 for human HepG2 cells in presence of 1% FBS to MIC for Acinetobacter baumannii isolate 07AC-336; type: toxicity; details: read-out: Selectivity Index
[24] = Selectivity index, ratio of CC50 for human HepG2 cells in presence of 1% FBS to MIC for Acinetobacter baumannii ATCC 17978 col10; type: toxicity; details: read-out: Selectivity Index
[25] = Selectivity index, ratio of CC50 for human HepG2 cells in presence of 1% FBS to MIC for Klebsiella pneumoniae ATCC 13883; type: toxicity; details: read-out: Selectivity Index
[26] = Selectivity index, ratio of CC50 for human HepG2 cells in presence of 1% FBS to MIC for Klebsiella pneumoniae isolate M320445; type: toxicity; details: read-out: Selectivity Index
[27] = Selectivity index, ratio of CC50 for human HepG2 cells in presence of 1% FBS to MIC for Klebsiella pneumoniae isolate 1; type: toxicity; details: read-out: Selectivity Index
[28] = Selectivity index, ratio of CC50 for human HepG2 cells in presence of 1% FBS to MIC for Klebsiella pneumoniae isolate 224-11-C; type: toxicity; details: read-out: Selectivity Index
[29] = Selectivity index, ratio of CC50 for human HepG2 cells in presence of 1% FBS to MIC for Escherichia coli N2381; type: toxicity; details: read-out: Selectivity Index
[30] = Selectivity index, ratio of CC50 for human HepG2 cells in presence of 1% FBS to MIC for Escherichia coli N11281; type: toxicity; details: read-out: Selectivity Index
[31] = Selectivity index, ratio of CC50 for human HepG2 cells in presence of 1% FBS to MIC for vancomycin-resistant Enterococcus faecium ATCC 700221; type: toxicity; details: read-out: Selectivity Index; how it was run: as §2
[32] = Selectivity index, ratio of CC50 for human HepG2 cells in presence of 1% FBS to MIC for vancomycin-intermediate Staphylococcus aureus ATCC 700698; type: toxicity; details: read-out: Selectivity Index; how it was run: as §2
[33] = Selectivity index, ratio of CC50 for human HepG2 cells in presence of 1% FBS to MIC for vancomycin-resistant Staphylococcus aureus ATCC 700699; type: toxicity; details: read-out: Selectivity Index; how it was run: as §2
[34] = test system: Mycobacterium tuberculosis; assay: Antimycobacterial activity against Mycobacterium tuberculosis H37Rv ATCC 25618 after 7 days by resazurin dye based assay; type: functional; details: H37Rv ATCC 25618, 168 h
How it was run: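 H37Rv grown at 37 °C in 7H9 with 10% ADC, 0.5% glycerol and 0.02% tyloxapol. Compounds serially diluted in water, 0 to 10 µM, in triplicate. Culture adjusted to OD600 0.001 and incubated 7 days at 37 °C. Resazurin (0.05% w/v) added for 4-24 h and fluorescence read at 590 nm. MIC is the lowest concentration giving complete growth inhibition versus untreated. Rifampicin served as control.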

Structure (SMILES)	MIC [1]	MIC [2]	MIC [3]	MIC [4]	MIC [5]	MIC [6]	MIC [7]	MIC [8]	MIC [9]	MIC [10]	MIC [11]	MIC [12]	MIC [13]	MIC [14]	MIC [15]	MIC [16]	MIC [17]	selectivity ratio [18]	selectivity ratio [19]	selectivity ratio [20]	also measured
c1ccc2c(c1)[I+]c1ccccc1-2	9.3 µM	4.7 µM	9.3 µM	9.3 µM	4.7 µM	2.3 µM	4.7 µM	19 µM	0.58 µM	37 µM	75 µM	4.7 µM	37 µM	37 µM	4.7 µM	19 µM	19 µM	0.39	3.1	3.1	selectivity ratio [21]: 13; selectivity ratio [22]: 6.3; selectivity ratio [23]: 1.6; selectivity ratio [24]: 50; selectivity ratio [25]: 0.78; selectivity ratio [26]: 0.78; selectivity ratio [27]: 0.78; selectivity ratio [28]: 0.78; selectivity ratio [29]: 0.78; selectivity ratio [30]: 0.78; selectivity ratio [31]: 6.3; selectivity ratio [32]: 1.6; selectivity ratio [33]: 1.6; MIC [34]: 0.3 µM
Cc1ccc2c(c1)-c1ccccc1[I+]2	36 µM	9 µM	36 µM	18 µM	9 µM	9 µM	9 µM	18 µM	1.1 µM	72 µM	> 72 µM	4.5 µM	72 µM	> 72 µM	9 µM	18 µM	18 µM	> 0.52	1	2.2	selectivity ratio [21]: 4.2; selectivity ratio [22]: 4.2; selectivity ratio [23]: 2.2; selectivity ratio [24]: 33; selectivity ratio [25]: 0.52; selectivity ratio [26]: 0.52; selectivity ratio [27]: > 0.52; selectivity ratio [28]: > 0.52; selectivity ratio [29]: 0.52; selectivity ratio [30]: 0.52; selectivity ratio [31]: 8.3; selectivity ratio [32]: 2.2; selectivity ratio [33]: 2.2; MIC [34]: 0.57 µM
N#Cc1ccc2c(c1)-c1ccccc1[I+]2	18 µM	8.8 µM	8.8 µM	18 µM	18 µM	4.4 µM	2.2 µM	71 µM	2.2 µM	71 µM	> 71 µM	1.1 µM	71 µM	> 71 µM	1.1 µM	8.8 µM	8.8 µM	0.32	0.13	0.13	selectivity ratio [21]: 5.1; selectivity ratio [22]: 10; selectivity ratio [23]: 0.32; selectivity ratio [24]: 10; selectivity ratio [25]: 0.63; selectivity ratio [26]: 0.32; selectivity ratio [27]: > 0.32; selectivity ratio [28]: > 0.32; selectivity ratio [29]: 0.32; selectivity ratio [30]: 0.32; selectivity ratio [31]: 20; selectivity ratio [32]: 2.5; selectivity ratio [33]: 2.5; MIC [34]: 0.29 µM
N#Cc1ccc2c(c1)[I+]c1ccccc1-2	8.8 µM	4.4 µM	18 µM	18 µM	18 µM	4.4 µM	2.2 µM	> 71 µM	2.2 µM	35 µM	> 71 µM	2.2 µM	> 71 µM	71 µM	4.4 µM	8.8 µM	8.8 µM	0.09	0.37	0.19	selectivity ratio [21]: 0.75; selectivity ratio [22]: 1.5; selectivity ratio [23]: > 0.05; selectivity ratio [24]: 1.5; selectivity ratio [25]: 0.19; selectivity ratio [26]: 0.09; selectivity ratio [27]: > 0.05; selectivity ratio [28]: > 0.05; selectivity ratio [29]: 0.05; selectivity ratio [30]: 0.05; selectivity ratio [31]: 1.5; selectivity ratio [32]: 0.37; selectivity ratio [33]: 0.37; MIC [34]: 0.29 µM
